Assay results published in ChEMBL document CHEMBL2010769, “Synthesis and antiviral activity of 6-deoxycyclopropavir, a new prodrug of cyclopropavir” (Bioorg Med Chem, 2012).
The source made the active and inactive calls. The calls are words filed in the database; no cut-off is given here.

Columns and labels:
Human betaherpesvirus 5 [1] = assay: Antiviral activity against HCMV Toledo infected in human thymus/liver tissue xenografted in SCID mouse assessed as mean log10 genome equivalents/animal at 12.5 mg/kg, po qd for 28 days measured on day 35 by RT-PCR analysis (reference value: 3.28 +/- 1.422); assay type: functional, strain Toledo
Murid betaherpesvirus 1 [2] = assay: Antiviral activity against MCMV infected in BALB/c mouse assessed as decrease in virus-induced mortality at 16.7 mg/kg, po qd for 5 days administered 24 hrs after viral infection (reference value: 67%); assay type: functional; parameters: scale not given: the % may be the effect or the level left
Outline: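 Female BALB/c mice (3 weeks, 15/group) were inoculated ip with MCMV Smith at about LD90. Oral dosing of 0.2 mL in 0.4% CMC ran once daily for 5 days, starting 24 or 48 h post-inoculation. Mice were observed daily for 21 days. Mortality was compared with CMC placebo by Fisher's exact test.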

Mus musculus [3] = assay: Toxicity in BALB/c mouse assessed as changes in behavior at 16.7 mg/kg, po qd for 5 days relative to control; assay type: organism-based; parameters: dose 16.7 mg/kg, route oral; conditions: in vivo, 120 h
Outline: (§1)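 Uninfected female BALB/c mice, 3 weeks old, in groups of 5. Compound suspended in 0.4% carboxymethylcellulose and given orally in 0.2 mL once daily for 5 days at 50, 16.7 or 5.6 mg/kg. Mean group body weight tracked over days 1–5 plus day 6 recovery. Clinical signs (ruffled coat, behaviour) were observed. Comparison was with vehicle-treated or untreated mice.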

Human betaherpesvirus 5 [4] = assay: Antiviral activity against HCMV Toledo infected in human thymus/liver tissue xenografted in SCID mouse assessed as decrease in viral infection at 12.5 mg/kg, po qd for 14 days by RT-PCR analysis (reference value: 92%); assay type: functional, strain Toledo; parameters: scale not given: the % may be the effect or the level left
Mus musculus [5] = assay: Toxicity in BALB/c mouse assessed as body weight loss at 5.6 mg/kg, po qd for 5 days relative to control; assay type: organism-based; parameters: dose 5.6 mg/kg, route oral; conditions: in vivo, 120 h; outline: as §1
Human betaherpesvirus 5 [6] = assay: Antiviral activity against HCMV Toledo infected in human thymus/liver tissue xenografted in SCID mouse assessed as decrease in viral infection at 6.25 mg/kg, po qd for 28 days measured on day 35 by RT-PCR analysis (reference value: 67%); assay type: functional, strain Toledo; parameters: scale not given: the % may be the effect or the level left
Human betaherpesvirus 5 [7] = assay: Antiviral activity against HCMV Toledo infected in human thymus/liver tissue xenografted in SCID mouse assessed as mean log10 genome equivalents/animal at 12.5 mg/kg, po qd for 21 days by RT-PCR analysis (reference value: 3.82 +/- 1.24); assay type: functional, strain Toledo
Human betaherpesvirus 5 [8] = assay: Antiviral activity against HCMV Toledo infected in human thymus/liver tissue xenografted in SCID mouse assessed as mean log10 genome equivalents/animal at 6.25 mg/kg, po qd for 14 days by RT-PCR analysis (reference value: 3.50 +/- 0.878); assay type: functional, strain Toledo
Human alphaherpesvirus 2 = assay: Antiviral activity against HSV2 infected in HFF assessed as reduction in virus induced cytopathic effect; assay type: functional, organism-based
Mus musculus [9] = assay: Toxicity in BALB/c mouse assessed as body weight loss at 50 mg/kg, po qd for 5 days relative to control; assay type: organism-based; parameters: dose 50 mg/kg, route oral; conditions: in vivo, 120 h; outline: as §1
Human alphaherpesvirus 3 = assay: Antiviral activity against VZV infected in HFF assessed as reduction in virus induced cytopathic effect; assay type: functional, organism-based
Murid betaherpesvirus 1 [10] = assay: Antiviral activity against MCMV infected in BALB/c mouse assessed as decrease in virus-induced mean day of death at 50 mg/kg, po qd for 5 days administered 24 hrs after viral infection (reference value: 4.9 +/- 0.7 days); assay type: functional
Cowpox virus = assay: Antiviral activity against Cowpox virus infected in HFF assessed as reduction in virus induced cytopathic effect at 100 uM; assay type: functional, organism-based
Murid betaherpesvirus 1 [11] = assay: Antiviral activity against MCMV infected in BALB/c mouse assessed as decrease in virus-induced mean day of death at 16.7 mg/kg, po qd for 5 days administered 48 hrs after viral infection (reference value: 5.1 +/- 0.9 days); assay type: functional
Human betaherpesvirus 5 [12] = assay: Antiviral activity against HCMV Toledo infected in human thymus/liver tissue xenografted in SCID mouse assessed as decrease in viral infection at 12.5 mg/kg, po qd for 21 days by RT-PCR analysis (reference value: 92%); assay type: functional, strain Toledo; parameters: scale not given: the % may be the effect or the level left
Human betaherpesvirus 5 [13] = assay: Antiviral activity against HCMV Toledo infected in human thymus/liver tissue xenografted in SCID mouse assessed as decrease in viral infection at 6.25 mg/kg, po qd for 14 days by RT-PCR analysis (reference value: 92%); assay type: functional, strain Toledo; parameters: scale not given: the % may be the effect or the level left

Nc1ncc2ncn(/C=C3/CC3(CO)CO)c2n1
Activity (Human betaherpesvirus 5 [1]): 2.69 | Activity (Murid betaherpesvirus 1 [2]): 0% | Activity (Mus musculus [3]): Non-toxic | Activity (Human betaherpesvirus 5 [4]): 100% | Activity (Mus musculus [5]): Non-toxic | Activity (Human betaherpesvirus 5 [6]): 100% | Activity (Human betaherpesvirus 5 [7]): 2.94 | Activity (Human betaherpesvirus 5 [8]): 3.9 | EC50 (Human alphaherpesvirus 2): > 300 µM | Activity (Mus musculus [9]): 17% | EC50 (Human alphaherpesvirus 3): > 300 µM | Activity (Murid betaherpesvirus 1 [10]): 8.3 days | Activity (Cowpox virus): inactive | Activity (Murid betaherpesvirus 1 [11]): 7 days | Activity (Human betaherpesvirus 5 [12]): 82% | Activity (Human betaherpesvirus 5 [13]): 92%
